# Laboratory results: ChEMBL document CHEMBL4000256, “Light-Regulated NO Release as a Novel Strategy To Overcome Doxorubicin Multidrug Resistance” (ACS Med Chem Lett, 2017)
# Calls of active or inactive are those of the source. No cut-off for these calls is given here.
# Columns and labels:
# Bos taurus = organism: Bos taurus; test: Binding affinity to calf thymus duplex DNA at 10 uM by fluorescence spectroscopic method
# Homo sapiens = organism: Homo sapiens; test: […] in 7 mW/cm'2 irradiated human M14 cells assessed as increase in LDH release at 5 uM measured after 20 mins by spectrophotometric method
# [1] = Induction of NO release in pH 7.4 PBS irradiated with 7 mW/cm2 light at 10 uM after 0.5 hrs by amperometric detection assay
# How it was run: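 NO release recorded during alternating light (λexc 405 nm) and dark cycles. Solution at 10 μM in PBS (pH 7.4, 10 mM, 3% DMSO), with or without 18 μM ct-DNA.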
# [2] = Solubility of the compound in PBS with 3% DMSO; format: physicochemical; settings: buffer
# M14 [3] = test: Dark toxicity in human M14 cells assessed as increase in nitrite levels at 5 uM measured after 20 mins in presence of doxorubicin by Griess reagent based spectrophotometric method; format: cell-based; settings: m14, 20 min
# How it was run: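 M14 melanoma cells held 20 min at room temperature in PBS, either in the dark or under 400 nm light (7 mW/cm2), with 5 μM compound alone or alongside 5 μM doxorubicin. Nitrite in the supernatant measured by Griess assay, in triplicate, n = 3.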
# [4] = biological target: T1, ATP-binding cassette sub-family C member 4 (Homo sapiens, UniProt O15439); test: Inhibition of MRP4 in 7 mW/cm'2 irradiated human M14 cells assessed as nitration of tyrosine in MRP4 at 5 uM measured after 20 mins in presence of doxorubicin by immunoblotting
# T1 sequence (O15439 whole entry): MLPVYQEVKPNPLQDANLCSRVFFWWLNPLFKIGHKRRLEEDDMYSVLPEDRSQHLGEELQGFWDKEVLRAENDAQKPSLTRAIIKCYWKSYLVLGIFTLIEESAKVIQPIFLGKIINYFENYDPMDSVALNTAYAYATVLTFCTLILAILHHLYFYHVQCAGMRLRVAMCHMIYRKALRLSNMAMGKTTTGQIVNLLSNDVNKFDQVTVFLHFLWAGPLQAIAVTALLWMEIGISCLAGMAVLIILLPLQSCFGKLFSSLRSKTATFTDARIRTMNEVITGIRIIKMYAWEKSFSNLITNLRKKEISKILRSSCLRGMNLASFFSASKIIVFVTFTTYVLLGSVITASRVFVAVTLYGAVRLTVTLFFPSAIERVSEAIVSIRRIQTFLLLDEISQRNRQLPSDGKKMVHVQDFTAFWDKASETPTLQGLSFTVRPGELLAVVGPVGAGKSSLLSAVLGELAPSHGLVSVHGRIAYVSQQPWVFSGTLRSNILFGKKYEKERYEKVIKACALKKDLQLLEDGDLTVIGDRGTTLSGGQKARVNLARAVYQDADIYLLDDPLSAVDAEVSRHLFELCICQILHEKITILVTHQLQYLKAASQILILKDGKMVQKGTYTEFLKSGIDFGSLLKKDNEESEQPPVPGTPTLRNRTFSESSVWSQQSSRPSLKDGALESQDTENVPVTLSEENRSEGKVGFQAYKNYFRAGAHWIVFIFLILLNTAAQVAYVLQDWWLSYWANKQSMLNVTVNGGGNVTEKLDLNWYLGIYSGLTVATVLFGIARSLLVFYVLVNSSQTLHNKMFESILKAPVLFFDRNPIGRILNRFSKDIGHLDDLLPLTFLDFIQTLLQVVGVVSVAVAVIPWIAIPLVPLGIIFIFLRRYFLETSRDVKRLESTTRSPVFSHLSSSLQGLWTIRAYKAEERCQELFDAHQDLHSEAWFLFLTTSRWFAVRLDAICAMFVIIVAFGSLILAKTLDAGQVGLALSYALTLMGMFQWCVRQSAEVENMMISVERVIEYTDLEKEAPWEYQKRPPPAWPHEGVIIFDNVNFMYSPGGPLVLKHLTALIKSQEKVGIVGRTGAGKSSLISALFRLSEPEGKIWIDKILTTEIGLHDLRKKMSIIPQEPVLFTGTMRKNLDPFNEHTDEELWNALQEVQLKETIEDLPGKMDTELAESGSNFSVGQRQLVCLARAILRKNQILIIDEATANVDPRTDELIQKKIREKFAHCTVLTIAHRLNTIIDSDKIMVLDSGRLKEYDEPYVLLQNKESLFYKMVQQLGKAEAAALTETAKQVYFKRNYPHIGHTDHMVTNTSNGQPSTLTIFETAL
# How it was run: (§1)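 M14 melanoma cells held 20 min at room temperature in PBS under 400 nm light (7 mW/cm2) with 5 μM compound, alone or with equimolar doxorubicin. Nitrated ABC transporters (Pgp, MRP1, MRP4, BCRP) detected by immunoblot.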
# [5] = biological target: T2, Multidrug resistance-associated protein 1 (Homo sapiens, UniProt P33527); test: Inhibition of MRP1 in 7 mW/cm'2 irradiated human M14 cells assessed as reduction in ATPase activity at 5 uM measured after 20 mins in presence of doxorubicin by immunoblotting
# How it was run: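 M14 melanoma cells held 20 min at room temperature in PBS under 400 nm light (7 mW/cm2) with 5 μM compound, alone or with equimolar doxorubicin. Transporter ATPase activity then measured; n = 3.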
# M14 [6] = test: Cytotoxicity against 7 mW/cm'2 irradiated human M14 cells assessed as increase in LDH release at 5 uM coadministered with DOX measured after 20 mins by spectrophotometric method; format: functional, cell-based
# How it was run: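 Cells (M14 melanoma, human fibroblasts or rat H9c2 cardiomyocytes) kept 20 min at room temperature in PBS under 400 nm light (7 mW/cm2), alone or with 5 μM compound, given alone or with equimolar 5 μM doxorubicin. Damage read as extracellular LDH release. Triplicate measurements, n = 3.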
# Fibroblast = test: Dark toxicity against human fibroblasts at 5 uM measured after 20 mins co-incubated with doxorubicin by spectrophotometric method; format: cell-based
# How it was run: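 Cells (M14 melanoma, human fibroblasts or rat H9c2 cardiomyocytes) kept 20 min at room temperature in PBS in the dark, with 5 μM compound, given alone or with equimolar 5 μM doxorubicin. Cytotoxicity read as extracellular LDH release. Triplicate measurements, n = 3.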
# [7] = biological target: T2, Multidrug resistance-associated protein 1; test: Inhibition of MRP1 in 7 mW/cm'2 irradiated human M14 cells assessed as nitration of tyrosine in MRP1 at 5 uM measured after 20 mins in presence of doxorubicin by immunoblotting; how it was run: as §1
# T2 sequence (P33527 whole entry): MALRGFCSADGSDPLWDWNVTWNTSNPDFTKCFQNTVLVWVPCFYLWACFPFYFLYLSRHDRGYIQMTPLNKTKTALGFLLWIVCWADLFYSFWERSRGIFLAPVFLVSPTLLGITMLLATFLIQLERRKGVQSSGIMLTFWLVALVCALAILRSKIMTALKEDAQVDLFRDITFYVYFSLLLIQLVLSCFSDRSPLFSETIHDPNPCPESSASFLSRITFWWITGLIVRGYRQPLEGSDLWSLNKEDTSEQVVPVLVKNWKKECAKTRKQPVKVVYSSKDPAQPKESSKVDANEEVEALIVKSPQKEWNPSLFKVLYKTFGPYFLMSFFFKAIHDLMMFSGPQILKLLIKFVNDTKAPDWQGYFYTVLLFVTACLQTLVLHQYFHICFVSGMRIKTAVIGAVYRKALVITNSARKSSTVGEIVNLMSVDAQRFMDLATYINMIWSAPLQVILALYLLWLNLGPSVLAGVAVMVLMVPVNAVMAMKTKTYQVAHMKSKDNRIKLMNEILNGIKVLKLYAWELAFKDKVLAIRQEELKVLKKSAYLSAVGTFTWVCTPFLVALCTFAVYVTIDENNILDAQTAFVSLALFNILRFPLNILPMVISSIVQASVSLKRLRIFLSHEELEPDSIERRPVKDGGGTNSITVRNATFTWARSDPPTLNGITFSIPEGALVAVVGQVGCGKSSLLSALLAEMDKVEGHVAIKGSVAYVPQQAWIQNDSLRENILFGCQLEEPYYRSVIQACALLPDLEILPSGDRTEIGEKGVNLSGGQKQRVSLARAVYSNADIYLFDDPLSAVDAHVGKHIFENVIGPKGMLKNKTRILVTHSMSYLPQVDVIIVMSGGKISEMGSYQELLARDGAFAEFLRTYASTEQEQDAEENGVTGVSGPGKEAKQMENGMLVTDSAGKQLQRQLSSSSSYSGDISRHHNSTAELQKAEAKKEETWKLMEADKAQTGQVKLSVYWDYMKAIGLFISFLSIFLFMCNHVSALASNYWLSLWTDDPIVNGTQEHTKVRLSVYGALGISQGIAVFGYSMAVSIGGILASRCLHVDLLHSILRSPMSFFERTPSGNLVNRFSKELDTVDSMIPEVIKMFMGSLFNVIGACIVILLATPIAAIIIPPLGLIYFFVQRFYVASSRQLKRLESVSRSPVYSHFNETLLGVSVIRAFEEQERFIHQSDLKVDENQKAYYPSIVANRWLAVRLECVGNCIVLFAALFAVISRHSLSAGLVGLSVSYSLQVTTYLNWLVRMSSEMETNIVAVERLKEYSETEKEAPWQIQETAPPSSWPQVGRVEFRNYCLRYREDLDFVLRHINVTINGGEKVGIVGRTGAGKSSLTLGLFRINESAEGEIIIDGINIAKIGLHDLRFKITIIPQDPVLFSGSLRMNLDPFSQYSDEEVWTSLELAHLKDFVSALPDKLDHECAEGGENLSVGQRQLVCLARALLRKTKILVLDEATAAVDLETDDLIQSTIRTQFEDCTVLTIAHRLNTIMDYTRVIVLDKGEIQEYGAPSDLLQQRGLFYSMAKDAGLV
Activity (Bos taurus),inhibition (Homo sapiens),solubility [2],Structure (SMILES),Activity [1],Activity (M14 [3]),inhibition (INH) [4],inhibition (INH) [5],Activity (M14 [6]),Activity (Fibroblast),inhibition (INH) [7]
Active,Active,Soluble,COc1cccc2c1C(=O)c1c(O)c3c(c(O)c1C2=O)C[C@@](O)(C(=O)COC(=O)c1ccc(C(=O)NCCCNc2ccc([N+](=O)[O-])c(C(F)(F)F)c2)cc1)C[C@@H]3O[C@H]1C[C@H](N)[C@H](O)[C@H](C)O1.Cl,Active,–,–,–,–,–,–
–,–,–,NCCCNc1ccc([N+](=O)[O-])c(C(F)(F)F)c1,–,Non-Toxic,Active,Active,Active,Non-Toxic,Active
